# Results from ChEMBL document CHEMBL1151715, “Novel D-xylose derivatives stimulate muscle glucose uptake by activating AMP-activated protein kinase alpha” (J Med Chem, 2008).
# The source made the active and inactive calls. No cut-off for these calls is given here.
# Columns and labels:
# [1] = Cytotoxicity against rat L6 cells by MTT assay; type: cell-based
# Procedure, shortened: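 MTT assay on L6 myotubes after the treatment incubations: MTT at 2 mg/mL in αMEM for 30 min at 37 °C, formazan dissolved in DMSO, absorbance read at 570 nm.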
# L6 [2] = assay: Effect on [3H]2-deoxy-D-glucose uptake in rat L6 cells at 150 uM relative to control; type: functional
# Procedure, shortened: (§1)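 L6 myotubes were held in αMEM with 2% FCS and 23.0 mM D-glucose for 24 h. They were then treated with increasing concentrations in medium with 10% FCS and 23.0 mM D-glucose for 7 or 18 h; vehicle controls ran 18 h. After washing, uptake was measured with 0.1 mM dGlc plus 1.3 µCi/mL [3H]dGlc in PBS pH 7.4 for 5 min at room temperature. Ice-cold PBS stop, SDS lysis, scintillation counting; basal rate set to 100%.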
# L6 [3] = assay: Effect on [3H]2-deoxy-D-glucose uptake in rat L6 cells at 100 uM relative to control; type: functional; procedure, shortened: as §1
# L6 [4] = assay: Effect on [3H]2-deoxy-D-glucose uptake in rat L6 cells at 20 mM upto 48 hrs relative to control; type: functional
# L6 [5] = assay: Increase in [3H]2-deoxy-D-glucose uptake in rat L6 cells preincubated with 23 mM D-glucose for 24 hrs at 5 mM after 7 hrs relative to control; type: functional
# Procedure, shortened: (§2)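 L6 myotubes were preconditioned 24 h at 23.0 mM D-glucose, then given fresh αMEM with 23.0 mM D-glucose plus agent for 7 h. Insulin (200 nM) was added for the last 30 min. A 5-min [3H]dGlc uptake (0.1 mM dGlc, 1.3 µCi/mL) was run in PBS at room temperature, with the 23.0 mM glucose basal rate set to 100%.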
# L6 [6] = assay: Effect on [3H]2-deoxy-D-glucose uptake in rat L6 cells at 5 mM after 7 hrs relative to control in presence of insulin; type: functional, cell-based; procedure, shortened: as §2
# L6 [7] = assay: Activation of 5-AMP-induced AMPKalpha in rat L6 cells assessed as […] phosphorylation at 0.25 M relative to control; type: cell-based
# Procedure, shortened: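 AICAR-type positive control on L6 myotubes: 0.25 M D-sorbitol for 30 min. Whole-cell lysates were blotted for total AMPKα and phospho-Thr172 AMPKα, detected by ECL, with bands quantified by densitometry.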
# Homo sapiens = species: Homo sapiens; assay: Activation of 5-AMP-induced AMPKalpha in human skeletal muscle cells assessed as […] phosphorylation at 4 mM relative to control
# Procedure, shortened: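 Primary human skeletal muscle myoblasts (rectus abdominis, donor) were differentiated into myotubes using the supplier's protocol. The agent was given at 4 mM for 1 h. Whole-cell lysates were separated by SDS-PAGE and Western blotted for AMPKα and […]-AMPKα, with HRP anti-rabbit IgG and ECL detection. Bands were quantified by film densitometry.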
# L6 [8] = assay: Increase in [3H]2-deoxy-D-glucose uptake in rat L6 cells at 20 mM preincubated 24 hrs with D-glucose assessed after 6 hrs relative to control; type: functional
# Procedure, shortened: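 L6 myotubes were preconditioned 24 h at 23.0 mM D-glucose, then incubated up to 10 h in the same medium plus pentose (20.0 mM for time course; dose-response for half-maximal and maximal). Cells were washed with PBS, then given a 5-min room-temperature uptake of 0.1 mM dGlc with 1.3 µCi/mL [3H]dGlc. Counts were normalised to protein against untreated controls.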
structure (smiles),measurement,setting,value
CCCCCCCCCCCC(=O)S[C@@H]1OC[C@@H](O)[C@H](O)[C@H]1O,MCC,[1],400 µM
same,fold change (FC),L6 [2],0.98
CO[C@@H]1OC[C@@H](OC(=O)C(C)(C)C)[C@H](OC(=O)C(C)(C)C)[C@H]1OC(=O)C(C)(C)C,fold change (FC),L6 [3],1.03
same,MCC,[1],150 µM
CCCCO[C@H]1[C@H](O)COC(O)[C@@H]1O (some centres undefined),fold change (FC),L6 [4],0.94
same,MCC,[1],1000 µM
CO[C@H]1OC[C@@H](O)[C@H](O)[C@H]1O,fold change (FC),L6 [5],1.98
same,Activity,L6 [6],Active
COC(OC)[C@@H]1OC(c2ccc(F)cc2)O[C@@H]2COC(c3ccc(F)cc3)O[C@@H]21 (some centres undefined),MCC,[1],250 µM
OC[C@@H](O)[C@@H](O)[C@H](O)[C@@H](O)CO,Activity,L6 [7],Active
CCCO[C@H]1[C@H](O)COC(O)[C@@H]1O (some centres undefined),fold change (FC),L6 [5],3.89
same,Activity,L6 [6],Active
CCO[C@H]1[C@H](O)COC(O)[C@@H]1O (some centres undefined),fold change (FC),L6 [5],2.79
same,Activity,L6 [6],Active
NC(=O)c1ncn([C@@H]2O[C@H](COP(=O)(O)O)[C@@H](O)[C@H]2O)c1N,Activity,Homo sapiens,Active
OC1OC[C@@H](O)[C@@H](O)[C@@H]1O (stereo partly drawn) [D-ARABINOSE],fold change (FC),L6 [8],1.38
CO[C@@H]1OC[C@@H](OC(=O)c2ccccc2)[C@H](OC(=O)c2ccccc2)[C@H]1OC(=O)c1ccccc1,MCC,[1],250 µM
same,fold change (FC),L6 [2],1.01
CO[C@H]1C(O)OC[C@@H](O)[C@@H]1O (some centres undefined),MCC,[1],50000 µM
